Test results as given in ChEMBL document CHEMBL4007470, “Discovery of a 2'-fluoro-2'-C-methyl C-nucleotide HCV polymerase inhibitor and a phosphoramidate prodrug with favorable properties” (Bioorg Med Chem Lett, 2017).
pEC50, pIC50: −log10 of the molar value. Values after ≈ are worked out from the molar mass of the structure shown.

How the values were obtained:
[1] = Inhibition of human RNA polymerase-2
[2] = (§1) Half life in human plasma at 2 uM by LC-MS/MS analysis; type: ADME, cell-free
Procedure, shortened: (§2)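 Compound at 2 μM incubated in plasma at 37 °C for up to 4 h. Aliquots quenched with 9 volumes of acetonitrile containing internal standard, then centrifuged. Supernatant analysed by LC-MS/MS.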

[3] = Half life in hamster intestinal S9 fractions at 2 uM by LC-MS/MS analysis; type: ADME, Intestine; conditions: cricetinae; for t1/2: s9, 2 µM, 2 µM
Hepatitis C virus [4] = assay: Antiviral activity against HCV genotype 1b infected in human HuH7 cells by luciferase reporter gene assay; type: functional, cell-based, Hepacivirus hominis
Procedure, shortened: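 Luciferase-reporter genotype 1b subgenomic replicon in Huh-7 cells; EC50 is concentration giving 50% inhibition. Values are averages of at least three repeats.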

[5] = Prodrug activation in Syrian golden hamster liver assessed as triphosphate metabolite formation at 5 mg equivalents/kg, po after 1 hr by LC-MS/MS analysis; type: ADME, organism-based, Mesocricetus auratus; conditions: in vivo
Procedure, shortened: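 Golden Syrian hamsters (groups of 12) dosed orally at 5 mg-eq/kg in EtOH/PEG400/water buffered with 50 mM pH 4 citrate. Livers harvested under isoflurane at 1 h and extracted in cold KOH/EDTA/70% MeOH with Cl-ATP. Triphosphate measured by LC/MS/MS, with endogenous ATP checked for sample stability.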

[6] = (§3) Hepatic extraction in human liver S9 fractions at 2 uM by LC-MS/MS analysis; type: ADME; conditions: liver S9 fractions, read-out: ERH
Procedure, shortened: (§4)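 Compound at 2 μM incubated with S9 fractions at 37 °C for 90 min with NADPH and UDPGA. Quenched with aqueous acetonitrile/methanol containing internal standard and analysed by LC-MS/MS. Half-life from an exponential fit assuming first-order kinetics. Hepatic extraction predicted from half-life using the well-stirred model.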

Hepatitis C virus [7] = assay: Antiviral activity against HCV genotype 1a infected in human HuH7 cells by luciferase reporter gene assay; type: functional, cell-based, Hepacivirus hominis, subtype 1a
[8] = Half life in hamster plasma at 2 uM by LC-MS/MS analysis; type: ADME, cell-free; conditions: cricetinae; for t1/2: 2 µM; procedure, shortened: as §2
[9] = Half life in human intestinal S9 fractions at 2 uM by LC-MS/MS analysis; type: ADME, Intestine; procedure, shortened: as §4
[10] = Permeability of the compound from apical to basolateral side in human Caco2 cells at 10 uM; type: ADME, cell-based, Caco-2; conditions: for Papp A→B at 10 µM: Caco-2, read-out: permeability
Procedure, shortened: (§5)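 Caco-2 permeability at 10 μM compound, measured in apical-to-basolateral and basolateral-to-apical directions.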

[11] = Permeability of the compound from basolateral to apical side in human Caco2 cells at 10 uM; type: ADME, cell-based, Caco-2; conditions: for Papp B→A at 10 µM: Caco-2, read-out: permeability; procedure, shortened: as §5
[12] = Hepatic extraction in hamster liver S9 fractions at 2 uM by LC-MS/MS analysis; type: ADME; conditions: cricetinae; for hepatic extraction ratio at 2 µM: liver S9 fractions, read-out: ERH; procedure, shortened: as §4
Hepatitis C virus [13] = assay: Antiviral activity against HCV genotype 4a infected in human HuH7 cells by luciferase reporter gene assay; type: functional, cell-based, Hepacivirus hominis
Plasma [14] = assay: Stability in rat plasma at 2 uM up to 4 hrs by LC-MS/MS analysis; type: ADME, cell-free; procedure, shortened: as §2
[15] = Solubility of the compound in pH 7.4 solution; type: physicochemical
Procedure, shortened: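 Solubility measured at pH 7.4 using amorphous material.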

[16] = Fraction absorbed in Beagle dog at 5 mg/kg, po; type: ADME, organism-based, Canis lupus familiaris; conditions: in vivo, read-out: Fabs
Procedure, shortened: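 Male beagle dogs dosed orally at 5 mg/kg. Fraction absorbed determined by portal vein sampling.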

[17] = Prodrug activation in human HuH7 cells infected with HCV genotype 1b assessed as((2R,3R,4R,5S)-5-(4-aminopyrrolo[1,2-f][1,2,4]triazin-7-yl)-3,4-dihydroxy-4-methyltetrahydrofuran-2-yl)methyl tetrahydrogen triphosphate formation per million cells at 10 uM after 6 hrs by LC-MS/MS analysis; type: cell-based; conditions: huh-7, 6 h
Procedure, shortened: (§6)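 Huh-7 replicon cells grown in DMEM with 10% heat-inactivated FBS, penicillin-streptomycin and G418, plated to confluency (0.88×10^6 cells/well). Prodrug at 10 μM given as continuous incubation, sampled at 2, 6 and 24 h. Cells washed with ice-cold saline and extracted into 70% methanol overnight. Triphosphate quantified by LC-MS/MS (LLOQ 0.137 pmol/million cells). Duplicate wells, single experiment.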

Huh-7 = assay: Cytotoxicity against human HuH7 cells; type: cell-based
[18] = Prodrug activation in human HuH7 cells infected with HCV genotype 1b assessed as ((2R,3R,4R,5S)-5-(4-aminopyrrolo[1,2-f][1,2,4]triazin-7-yl)-3,4-dihydroxy-4-methyltetrahydrofuran-2-yl)methyl tetrahydrogen triphosphate formation per million cells at 10 uM after 2 hrs by LC-MS/MS analysis; type: cell-based; conditions: huh-7, 2 h; procedure, shortened: as §6
[19] = Prodrug activation in human HuH7 cells infected with HCV genotype 1b assessed as ((2R,3R,4R,5S)-5-(4-aminopyrrolo[1,2-f][1,2,4]triazin-7-yl)-3,4-dihydroxy-4-methyltetrahydrofuran-2-yl)methyl tetrahydrogen triphosphate formation per million cells at 10 uM after 24 hrs by LC-MS/MS analysis; type: cell-based; conditions: huh-7, 24 h; procedure, shortened: as §6
Plasma [20] = assay: as §1; type: ADME, cell-free; conditions: 2 µM; procedure, shortened: as §2
Liver = assay: as §3; type: ADME; conditions: s9, 2 µM, 2 µM; procedure, shortened: as §4
[21] = Prodrug activation in human HuH7 cells infected with HCV genotype 1b assessed as ((2R,3R,4R,5R)-5-(4-aminoimidazo[1,2-f][1,2,4]triazin-7-yl)-5-cyano-4-fluoro-3-hydroxy-4-methyltetrahydrofuran-2-yl)methyl tetrahydrogen triphosphate level per million cells at 10 uM after 2 hrs by LC-MS/MS analysis; type: cell-based; conditions: huh-7, 2 h
Procedure, shortened: (§7)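 HCV genotype 1b replicon Huh-7 cells (DMEM with glutaMAX, 10% heat-inactivated FBS, penicillin-streptomycin, G418) grown to confluency (0.88×10^6 cells/well), exposed continuously to prodrug at 10 μM for up to 24 h; washed in ice-cold saline, extracted into 70% methanol overnight, dried, resuspended in 1 mM ammonium phosphate pH 8.5; triphosphate quantified by LC-MS/MS; LLOQ 0.137 pmol/million cells; duplicate wells, single experiment.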

[22] = Prodrug activation in human HuH7 cells infected with HCV genotype 1b assessed as ((2R,3R,4R,5R)-5-(4-aminoimidazo[1,2-f][1,2,4]triazin-7-yl)-5-cyano-4-fluoro-3-hydroxy-4-methyltetrahydrofuran-2-yl)methyl tetrahydrogen triphosphate level per million cells at 10 uM after 6 hrs by LC-MS/MS analysis; type: cell-based; conditions: huh-7, 6 h; procedure, shortened: as §7
[23] = Prodrug activation in human HuH7 cells infected with HCV genotype 1b assessed as ((2R,3R,4R,5R)-5-(4-aminoimidazo[1,2-f][1,2,4]triazin-7-yl)-5-cyano-4-fluoro-3-hydroxy-4-methyltetrahydrofuran-2-yl)methyl tetrahydrogen triphosphate level per million cells at 10 uM after 24 hrs by LC-MS/MS analysis; type: cell-based; conditions: huh-7, 24 h; procedure, shortened: as §7
[24] = Hepatitis C virus, genotype 1b, Huh-7
[25] = Hepatitis C virus, genotype 4a, Huh-7

half-life at 2 µM [2] [h]	pEC50 (Hepatitis C virus [4]; [24])	liver triphosphate concentration [5] [µM]	hepatic extraction ratio at 2 µM [6]	half-life at 2 µM [9] [h]	Papp A→B at 10 µM [10] [×10⁻⁶ cm/s]	Papp B→A at 10 µM [11] [×10⁻⁶ cm/s]	hepatic extraction ratio at 2 µM [12]	pEC50 (Hepatitis C virus [13]; [25])	Stability (Plasma [14])	solubility [15] [µg/mL]	t1/2 [3] [h]	pEC50 (Hepatitis C virus [4])	pEC50 (Hepatitis C virus [7])	t1/2 [8] [h]	SMILES	Activity (Huh-7)	also measured
2.58	4.38	1.29	0.65	> 13.2	4.2	17.6	0.86	5.96	Unstable	657 (≈ 1160 µM)					CC(C)OC(=O)C(C)(C)NP(=O)(OC[C@H]1O[C@@H](c2ccc3c(N)ncnn23)[C@](C)(F)[C@@H]1O)Oc1ccccc1 (stereo not given in full)		half-life at 2 µM ([3]; intestinal S9 fractions): 1.77 h; pEC50 (Hepatitis C virus [7]; Hepatitis C virus, subtype 1a, Huh-7): 5.30; half-life at 2 µM [8]: 2.07 h
8.9		1.89	0.79	> 13.2	2.4	9.7	0.93	6.42	Unstable	538 (≈ 930 µM)	0.8	4.73	5.64	> 13.2	CC(C)OC(=O)C1(NP(=O)(OC[C@H]2O[C@@H](c3cnc4c(N)ncnn34)[C@](C)(F)[C@@H]2O)Oc2ccccc2)CCC1 (stereo in doubt; 37)		Fa [16]: > 70%
	5.84														CCOC(=O)[C@H](C)N[P@@](=O)(O)OC[C@H]1O[C@@](C#N)(c2ccc3c(N)ncnn23)[C@](C)(O)[C@@H]1O	Non-Toxic	Drug metabolism [17]: 117 pmol; Drug metabolism [18]: 26 pmol; Drug metabolism [19]: 83 pmol

Further lines, the compound ahead of its results:

SMILES	half-life at 2 µM [2] [h]	pEC50 (Hepatitis C virus [4]; [24])	liver triphosphate concentration [5] [µM]	hepatic extraction ratio at 2 µM [6]	half-life at 2 µM [9] [h]	Papp A→B at 10 µM [10] [×10⁻⁶ cm/s]	Papp B→A at 10 µM [11] [×10⁻⁶ cm/s]	hepatic extraction ratio at 2 µM [12]	pEC50 (Hepatitis C virus [13]; [25])	Stability (Plasma [14])	solubility [15] [µg/mL]	t1/2 [3] [h]	pEC50 (Hepatitis C virus [4])	pEC50 (Hepatitis C virus [7])	t1/2 [8] [h]	Activity (Huh-7)	also measured
CC[C@H](C)[C@@H]1NC(=O)CNC(=O)[C@@H]2Cc3c([nH]c4cc(O)ccc34)[S+]([O-])C[C@@H](NC(=O)CNC1=O)C(=O)N[C@@H](CC(N)=O)C(=O)N1C[C@H](O)C[C@H]1C(=O)NC([C@@H](C)[C@@H](O)CO)C(=O)N2 (stereo not given in full)																	pIC50 [1]: 8.62
CC(C)OC(=O)C1(NP(=O)(OC[C@H]2O[C@@H](c3cnc4c(N)ncnn34)[C@](C)(F)[C@@H]2O)Oc2ccccc2)CCC1 (stereo in doubt; 54)												0.3	4.51	5.14	7.17		t1/2 (Plasma [20]): > 13.2 h; ERH (Liver): 78%; permeability ([10]; caco-2, 10 µM, 10 µM): 1.3 ×10⁻⁶ cm/s; permeability ([11]; caco-2, 10 µM, 10 µM): 9.2 ×10⁻⁶ cm/s; ERH ([12]; s9, 2 µM, 2 µM): 96%; pEC50 (Hepatitis C virus [13]): 6.13
CCOC(=O)[C@H](C)NP(=O)(OC[C@H]1O[C@@](C#N)(c2ccc3c(N)ncnn23)[C@](C)(F)[C@@H]1O)Oc1ccccc1 (stereo not given in full)		5.49														Non-Toxic	Drug metabolism [21]: 1.6 pmol; Drug metabolism [22]: 5.8 pmol; Drug metabolism [23]: 3.3 pmol
